Shown are actives, neighbours in structure and some others; about 2.9% of the full set was active somewhere.
CRFR2-BP antag – antagonists of CRF-BP/CRF-R2 complex, primary screen, cell-based, HEK293, calcium dye fluorescence, uHTS | inhibition, % at 11.8 µM | CRF-induced calcium fluorescence | 0.59% of 350,000 active;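 active = inhibition of the ligand-induced calcium signal above about 50% at the single tested concentration, limit read from the data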
KLK7 zymogen act – proKLK7 zymogen activators, primary screen, biochemical, fluorescence intensity | purified proKLK7, EDANS-DABCYL substrate fluorescence; 100% is mature enzyme control, 0% vehicle | AID 652039, 2013 | Kallikrein-7 (Homo sapiens), P49862 | activation, % at 7 µM | 0.9% of 370,000 active;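 active = activation above the mean of all tested compounds plus 3 SD, computed per campaign excluding outliers beyond control limits, cut at about 13% in these data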
Target sequence (P49862 whole entry, looked up): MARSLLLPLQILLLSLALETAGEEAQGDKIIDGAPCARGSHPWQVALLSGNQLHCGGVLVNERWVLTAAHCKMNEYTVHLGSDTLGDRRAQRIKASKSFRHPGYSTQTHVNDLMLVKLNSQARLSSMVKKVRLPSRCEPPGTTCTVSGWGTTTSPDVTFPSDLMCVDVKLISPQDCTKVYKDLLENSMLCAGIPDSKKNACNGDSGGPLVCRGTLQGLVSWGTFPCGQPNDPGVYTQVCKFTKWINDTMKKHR
Tn6 DDE FP – inhibitors of Tn6 peptide binding to fibrin DD(E), primary screen, biochemical, fluorescence polarization, human fibrin, Tn6 probe; AID 720509, 2013; Fibrinogen beta chain (Homo sapiens), P02675; inhibition, % at 8.3 µM; Fibrin DD(E) TRITC-Tn6 fluorescence polarization displacement; 0.21% of 370,000 active;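 active = inhibition above a per-campaign cutoff: mean of compounds within control limits plus 3 SD, cut at about 15% in these data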
Target sequence (P02675 whole entry, looked up): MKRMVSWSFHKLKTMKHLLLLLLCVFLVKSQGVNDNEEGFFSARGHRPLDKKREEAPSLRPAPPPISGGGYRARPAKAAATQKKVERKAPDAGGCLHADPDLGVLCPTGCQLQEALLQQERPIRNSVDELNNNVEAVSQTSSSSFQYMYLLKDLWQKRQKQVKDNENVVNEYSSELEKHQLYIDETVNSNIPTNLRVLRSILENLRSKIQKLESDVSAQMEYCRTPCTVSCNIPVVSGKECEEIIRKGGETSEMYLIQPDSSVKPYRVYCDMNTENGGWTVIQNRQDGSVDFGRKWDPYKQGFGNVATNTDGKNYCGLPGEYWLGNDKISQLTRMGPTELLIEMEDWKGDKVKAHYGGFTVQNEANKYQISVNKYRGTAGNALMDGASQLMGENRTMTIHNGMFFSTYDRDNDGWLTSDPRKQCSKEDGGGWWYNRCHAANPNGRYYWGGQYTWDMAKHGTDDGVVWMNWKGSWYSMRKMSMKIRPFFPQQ
DDE Tn7 FP inh – inhibitors of Tn7 peptide binding to fibrin DD(E), primary screen, biochemical, fluorescence polarization, human fibrin, Tn7 probe | inhibition, % at 8.3 µM | FP displacement of FITC-Tn7 peptide from fibrin DD(E); 0% = median of compound wells per plate | Fibrinogen beta chain (Homo sapiens), P02675 | AID 720508, 2013 | 0.13% of 370,000 active;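 active = inhibition above the mean of compounds falling within the control limits plus 3 SD of them, cut at about 14% in these data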
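system = human fibrin DD(E) protein | quantity = DD(E) 2 µM final | medium = Tris/NaCl/CaCl2 buffer, pH 7.8 | also added = labelled Tn7 tracer, 0.1 µM | compound dosing = single point at 8.3 µM | timing = compound with protein 10 min, then 3 h after probe, room temperature | signal = FP measurement | benchmarks = Aha-Tn7 high control | repeats = one replicate per compound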
CRFBP-R2 agonist – agonists of CRF-BP/CRF-R2 complex, primary screen, cell-based, HEK293, calcium dye fluorescence, uHTS. CRF-binding protein / CRF receptor 2 complex (human). calcium dye fluorescence (FLIPR); percent of saturating CRF peptide response. activation, % at 13.2 µM. 0.46% of 350,000 active. AID 588473, 2011;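 active = activation of at least 50%, plus an integration ratio under a set limit after plate pattern correction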
NRP1-CendR mod – modulators of CendR peptide binding to NRP-1, primary screen, biochemical, fluorescence polarization, uHTS. Neuropilin-1 (Homo sapiens), O14786. FAM-RPARPAR peptide binding to NRP-1. inhibition, % at 25 µM. 0.85% of 360,000 active;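 active = inhibition or corrected inhibition above about 18%, plus a signal ratio from 0.5 to 1.5, limit read from the data, passing the limit was not always enough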
Of the large screens only hits and unclear results are named; the others gave an inactive call.

Cc1cc(NC(=O)CN2CCN(S(=O)(=O)c3ccc4ccccc4c3)CC2)no1	CRFR2-BP antag 50.2
OCC1CCCN(C(=S)Nc2ccc(Nc3ccccc3)cc2)C1 (stereo not drawn)	NRP1-CendR mod 33.0
CN(C(=O)Cn1c(=O)oc2ccccc21)C1CCCCC1	NRP1-CendR mod 20
COC(=O)[C@]12C[C@H](CC(=O)NCc3ccc(C)o3)C(=O)N(CCc3ccc(OC)c(OC)c3)C1=C[C@H](C(C)C)O[C@@H]2C1CC1	none (no result: CRFR2-BP antag, CRFBP-R2 agonist, NRP1-CendR mod)
C=C1CCN([C@@H](CC(C)C)C(=O)NCc2ccco2)S(=O)(=O)c2ccccc21	none
C=CCN1[C@@H](CC(C)C)COc2cc(F)ccc2S1(=O)=O	none (no result: CRFR2-BP antag, CRFBP-R2 agonist, NRP1-CendR mod)
COC(=O)[C@@H](Cc1ccccc1)NC(=O)[C@H]1O[C@@H](n2cnc3c(=O)[nH]c(N)nc32)[C@H](O)[C@@H]1O	none (no result: CRFR2-BP antag, CRFBP-R2 agonist, NRP1-CendR mod)
CCOC(CNc1ncnc2c1cnn2C)OCC	none
C[C@H]1O[C@@H](O[C@H]2CC[C@@]3(C)C(CC[C@]4(C)C3C=C[C@]35OC[C@@]6(CCC(C)(C)C[C@H]63)[C@@H](O)C[C@]54C)[C@]2(C)CO)[C@H](O)[C@@H](O[C@@H]2O[C@H](CO)[C@@H](O)[C@H](O)[C@H]2O)[C@H]1O (stereo partly drawn)	CRFBP-R2 agonist 87
COC(=O)c1cccc(NC(=S)NCCC2=CCCCC2)c1	NRP1-CendR mod 36.1
O=C(Nc1nnc(S(=O)(=O)N2CCCCC2)s1)c1cccc(Br)c1	CRFR2-BP antag 58.5 (no result: KLK7 zymogen act, Tn6 DDE FP, DDE Tn7 FP inh)
COc1ccccc1/C=C/c1nc(S(=O)(=O)c2ccccc2)c(N(C)C)o1	CRFR2-BP antag 71.9
CCCCn1c(SCC(=O)NCc2ccco2)nc2ccc(N3CCOCC3)cc2c1=O	KLK7 zymogen act 15
O=C1N2Cc3ccccc3C2CS(=O)(=O)N1Cc1ccccc1 (stereo not drawn)	none (no result: CRFR2-BP antag, CRFBP-R2 agonist, NRP1-CendR mod)
C#CCN1CC(N(C)CCOC(=O)CC2C=CCC2)CS1(=O)=O (stereo not drawn)	none (no result: CRFR2-BP antag, CRFBP-R2 agonist, NRP1-CendR mod)
O=C(CCN1CCN(c2ccccc2)CC1)NNC(=O)Cc1ccccc1Cl	NRP1-CendR mod 37
Fc1ccc(Br)cc1C1C=C(c2ccc(Br)cc2)Nc2ncnn21 (stereo not drawn)	CRFBP-R2 agonist 102.4
CC(C1=CCCCC1)c1cnn(C)c1 (stereo not drawn)	none (no result: CRFR2-BP antag, CRFBP-R2 agonist, NRP1-CendR mod)
CC(C)c1cc(N2CCC(=O)NC2=O)cc(C(=O)O)c1O	CRFR2-BP antag 52.0
Cc1occc1-c1nnc(SCC(=O)Nc2ccccn2)n1-c1ccccc1	none (no result: CRFR2-BP antag, CRFBP-R2 agonist, NRP1-CendR mod)
COc1ccc(C[N+]2=C(N)NC3=C4CCCCC4n4c(=O)n(-c5ccccc5)c(=O)n4C3C2)c(OC)c1 (stereo not drawn)	none (no result: CRFR2-BP antag, CRFBP-R2 agonist, NRP1-CendR mod)
COc1ccc2nc3c(cc2c1)c(NC(=O)c1cccs1)nn3CC(C)C	NRP1-CendR mod 44.6
CCC(=O)c1c[nH]c(C(=O)NCc2cccnc2)c1	NRP1-CendR mod 22
NC(=O)C1CCN(c2nc(-c3ccc(OCc4ccccc4)cc3)cs2)CC1	none (no result: CRFR2-BP antag, KLK7 zymogen act, CRFBP-R2 agonist, NRP1-CendR mod)
O=C(Nc1nc2ccc(S(=O)(=O)N3CCCC3)cc2s1)c1ccccn1	CRFR2-BP antag 65.2
COc1ccc(C(=O)NC(=S)NNC(=O)c2ccccc2C)cc1	CRFBP-R2 agonist 116
Cc1cc(C)cc(OCCCn2ccnc2)c1	NRP1-CendR mod 27.4
Cc1cc(C)c2c(N)c(C(=O)c3ccc(Cl)cc3)sc2n1	none
COc1ccc([C@H]2OC(=O)C[C@H]2C(=O)N2CCCC2)cc1OC	none (no result: CRFR2-BP antag, CRFBP-R2 agonist, NRP1-CendR mod)
O=C(Nc1ncc(S(=O)(=O)c2ccc([N+](=O)[O-])cc2)s1)c1ccccc1F	CRFBP-R2 agonist 57
COc1cc(OC)cc(C(=O)NC2CC3CCC(C2)N3Cc2ccco2)c1 (stereo not drawn)	CRFR2-BP antag 58
Cc1ccc2nc(N3C(=O)C(O)=C(C(=O)c4ccc(C)o4)C3c3cccc(O)c3)sc2c1 (stereo not drawn)	CRFR2-BP antag 96
COC(=O)C1CN(CCc2ccccc2)CCS(=O)(=O)N1Cc1ccc(C)cc1 (stereo not drawn)	none (no result: CRFR2-BP antag, CRFBP-R2 agonist, NRP1-CendR mod)
C=CS(=O)(=O)N(Cc1ccc(F)cc1)C(=C)C(=O)OC	none (no result: CRFR2-BP antag, CRFBP-R2 agonist, NRP1-CendR mod)
COc1ccc(NC(=O)CN(C)C(=O)c2cccc(S(=O)(=O)N3CCN(c4ccc(F)cc4)CC3)c2)cc1	CRFR2-BP antag 79
CN(C)c1ccc(/C=C/C(=O)c2cccnc2)cc1	CRFBP-R2 agonist 120
CC(=O)c1ccc(S(=O)(=O)Oc2ccc(-c3ccc(C(=O)O)cc3)cc2)cc1	NRP1-CendR mod 25.5
CCc1cccc(CC)c1NC(=O)c1cccc(NC(=O)c2ccccc2)c1	none
CCCCCCCCN1C(=O)N2Cc3ccc(C)cc3C2CS1(=O)=O (stereo not drawn)	none (no result: CRFR2-BP antag, CRFBP-R2 agonist, NRP1-CendR mod)
CCc1ccccc1N1C(=O)C2CC(C)=C(C)CC2C1=O (stereo not drawn)	CRFR2-BP antag 50
COc1ccc(C(=O)CSc2nnc(-c3n[nH]c4c3CCC4)n2N)cc1OC	none (no result: CRFR2-BP antag, CRFBP-R2 agonist, NRP1-CendR mod)
O=C1CC2c3cc(Br)ccc3CCN2C(=O)CN1Cc1ccccc1 (stereo not drawn)	none (no result: CRFR2-BP antag, CRFBP-R2 agonist, NRP1-CendR mod)
O=C(C1CCN(C2CCN(CC3CC=CCC3)CC2)CC1)N1CCOCC1 (stereo not drawn)	CRFR2-BP antag 86
CCC(C)C(=O)Nc1nnc(SCC(=O)NC(C)(C)C)s1 (stereo not drawn)	CRFR2-BP antag 67
COCC(=O)N[C@H]1C[C@@H]2O[C@H](CO)CC[C@@H]2O[C@@H]1CCc1ccc(-c2ccccc2)cc1	none (no result: CRFR2-BP antag, CRFBP-R2 agonist, NRP1-CendR mod)
CCCCCC[C@H](CC)CN(C(=O)Oc1ccccc1)c1ccccc1	none (no result: CRFR2-BP antag, CRFBP-R2 agonist, NRP1-CendR mod)
Oc1ccc(N=Cc2ccc(-c3cccs3)s2)cc1	Tn6 DDE FP 19
N#Cc1ccc(OC[C@@H](O)CN2CCC(C(O)(c3ccccc3)c3ccccc3)CC2)cc1F	none (no result: CRFR2-BP antag, CRFBP-R2 agonist, NRP1-CendR mod)
CCCC(=O)OC12CCCN(C1)/C(=C/c1cccc(N(C)C)c1)C2 (stereo not drawn)	none (no result: CRFR2-BP antag, CRFBP-R2 agonist, NRP1-CendR mod)
CC(C)CNc1cccc2c1S(=O)(=O)N(Cc1cn(Cc3ccc(C(F)(F)F)cc3)nn1)Cc1ccccc1O2	none (no result: CRFR2-BP antag, CRFBP-R2 agonist, NRP1-CendR mod)
C1=C(c2ccccc2)Nc2ncnn2C1c1ccccc1 (stereo not drawn)	none
CCCSc1n[nH]c(NC(C)=O)n1	CRFR2-BP antag 56.1
CCOc1ccc(NC(=S)Nc2ccc(OC)cc2)cc1	none
COc1cccc(N=Cc2c(O)n(-c3cccc(C)n3)c(=O)c3ccccc23)c1	none
COc1ccccc1-c1ccc2c(c1)C(C)(Cc1ccc(Cl)cc1)C(=O)N2 (stereo not drawn)	none (no result: CRFR2-BP antag, CRFBP-R2 agonist)
COC(=O)[C@]12C[C@H](CC(=O)N3CCN(C(=O)C4CC4)CC3)C(=O)N(CCc3ccc(OC)c(OC)c3)C1=C[C@H](C(C)(C)C)O[C@@H]2C	none (no result: CRFR2-BP antag, CRFBP-R2 agonist, NRP1-CendR mod)
COc1ccc(/C=N/NC(=O)c2ccccc2NC(=O)c2ccco2)c(OC)c1	CRFR2-BP antag 111
Cc1ccc(C=C(C#N)C(=O)c2ccccc2)cc1	none (no result: CRFR2-BP antag, CRFBP-R2 agonist)
Cc1cc([N+](=O)[O-])ccc1NCc1ccc2c(c1)OCCO2	CRFR2-BP antag 53
CC1(C(=O)NCCN2CCOCC2)C=CC2(CCCCC2)N1C(=O)c1ccccc1 (stereo not drawn)	NRP1-CendR mod 19.7
COc1ccc(OC)c(CN2C(=O)CSCCC2(C)c2nnnn2C2CCCC2)c1 (stereo not drawn)	none (no result: CRFR2-BP antag, CRFBP-R2 agonist, NRP1-CendR mod)

Source: PubChem
